Test [1] has as its system U-937. Kind of test: Cytotoxicity against human U-937 cells at 20 nM assessed as decrease in cell viability in combination with 0.5 uM SAHA measured after 24 hrs by MTT assay. Type of test: functional. (In general: Tetrazolium assays rely on reduction of a dye to a coloured formazan, in cell work by metabolically active cells.)
In test [2] the test system is KG-1a. In words: Cytotoxicity against human KG-1a cells at 20 nM assessed as decrease in cell viability in combination with 0.5 uM SAHA measured after 24 hrs by MTT assay. Type of test: functional.
Test [3] has as its system HL-60. Kind of test: Cytotoxicity against human HL-60 cells at 20 nM assessed as decrease in cell viability in combination with 0.5 uM SAHA measured after 24 hrs by MTT assay. Type of test: functional.
The test system of test [4] is KG-1a. In words: Induction of myeloid differentiation in human KG-1a cells at 20 uM assessed as increase in CD11b mRNA expression measured after 48 hrs by RT-PCR assay. Type of test: functional, cell-based. The essentials: (§1)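 Cells exposed for 48 h (KG-1a in IMDM/15% FBS; HL-60 and U937 in RPMI/10% FBS). Total RNA extracted, 1 µg reverse transcribed, CD11b quantified by SYBR green real-time PCR normalised to actin. Cycling was 30 cycles of 95 °C, 60 °C and 72 °C, 45 s each. Mean ± s.e. of three independent experiments, compared with untreated control.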

For test [5], the system named is U-937. In words: Induction of myeloid differentiation in human U-937 cells at 20 uM assessed as increase in CD11b mRNA expression measured after 48 hrs by RT-PCR assay. The class given is functional, cell-based. The essentials:
as §1

Test [6] has as its system HL-60. In words: Induction of myeloid differentiation in human HL-60 cells at 20 uM assessed as increase in CD11b mRNA expression measured after 48 hrs by RT-PCR assay. Type of test: functional, cell-based. The essentials:
as §1

In test [7] the test system is KG-1a. Kind of test: Cytotoxicity against human KG-1a cells assessed as decrease in cell viability measured after 48 hrs by MTT assay. The class given is functional, cell-based.
Test [8] concerns KG-1a. In words: Cytotoxicity against human KG-1a cells assessed as decrease in cell viability measured after 24 hrs by MTT assay. Type of test: functional, cell-based. The method, boiled down:
(§2)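 MTT viability read 24 h after exposure over a low concentration range (0–25 μM for one inhibitor, 0–100 for the other as printed). IC50 was derived for each line. Culture: HL-60 and U937 in RPMI + 10% FBS, KG-1a in IMDM + 15% FBS.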

The test system of test [9] is U-937. Kind of test: Cytotoxicity against human U-937 cells assessed as decrease in cell viability measured after 48 hrs by MTT assay. Type of test: functional, cell-based. The following applies: U-937, 48 h.
Test [10] concerns U-937. Kind of test: Cytotoxicity against human U-937 cells assessed as decrease in cell viability measured after 24 hrs by MTT assay. As to conditions: U-937, 24 h. The class given is functional, cell-based. The method, boiled down:
as §2

In test [11] the test system is HL-60. Kind of test: Cytotoxicity against human HL-60 cells assessed as decrease in cell viability measured after 48 hrs by MTT assay. The class given is functional, cell-based. As to conditions: HL-60, 48 h.
Test [12] has as its system HL-60. Kind of test: Cytotoxicity against human HL-60 cells assessed as decrease in cell viability measured after 24 hrs by MTT assay. Type of test: functional, cell-based. The following applies: HL-60, 24 h. The essentials: as §2
For test [13], the system named is U-937. Kind of test: Induction of myeloid differentiation in human U-937 cells at 50 nM measured after 12 hrs by Liu's staining method. The class given is functional, cell-based. The essentials:
(§3)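 Cells received single epigenetic inhibitors or combinations and were collected by cytospin. After Liu's staining (reagent A 1 min, reagent B 2.5 min), differentiated cells were counted under a light microscope. Mean ± s.e. of three independent experiments.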

In test [14] the test system is KG-1a. Kind of test: Induction of myeloid differentiation in human KG-1a cells at 50 nM measured after 12 hrs by Liu's staining method. Type of test: functional, cell-based. The method, boiled down:
as §3

For test [15], the system named is HL-60. In words: Induction of myeloid differentiation in human HL-60 cells at 50 nM measured after 12 hrs by Liu's staining method. Type of test: functional, cell-based. The essentials: as §3

The source made the active and inactive calls. The calls are words filed in the database; no cut-off is given here.

As for `CN1C(=O)[C@@]23C[C@]4([C@]56C[C@@]78SS[C@@](CO)(C(=O)N7[C@H]5Nc5ccccc56)N(C)C8=O)c5ccccc5N[C@@H]4N2C(=O)[C@]1(CO)SS3.O=C(CCCCCCC(=O)Nc1ccccc1)NO`, the Activity is recorded as 20% with U-937 [1], 40% with KG-1a [2] and 40% in the test on HL-60 [3].

Regarding `COc1cc2c(NC3CCN(C(C)C)CC3)nc(C3CCCCC3)nc2cc1OCCCN1CCCC1`, the result in the test with KG-1a [4], in the test on U-937 [5] and with HL-60 [6] was inactive. The IC50 (commonly the concentration that inhibits the measured activity by half) in the test on KG-1a [7] turned out to be 22.4 µM; in the test on KG-1a [8] it was 26.5 µM; with U-937 [9], 19.7 µM; with U-937 [10] it was 21.4 µM; in the test on HL-60 [11] it was 23.8 µM; in the test with HL-60 [12] it was 27.4 µM.

Take `CN1C(=O)[C@@]23C[C@]4([C@]56C[C@@]78SS[C@@](CO)(C(=O)N7[C@H]5Nc5ccccc56)N(C)C8=O)c5ccccc5N[C@@H]4N2C(=O)[C@]1(CO)SS3` [CHAETOCIN]: the values for the Activity in the test on U-937 [1], in the test on KG-1a [2] and in the test with HL-60 [3] were 20%, 40% and 40%, respectively. In addition, the IC50 in the test on KG-1a [7] is 9.5e-05 µM; in the test on KG-1a [8], 0.000103 µM; with U-937 [9], 8.2e-05 µM; with U-937 [10] it was 9.6e-05 µM; in the test with HL-60 [11], 0.000127 µM; with HL-60 [12], 0.000153 µM.

On to `Cc1sc2c(c1C)C(c1ccc(Cl)cc1)=N[C@@H](CC(=O)OC(C)(C)C)c1nnc(C)n1-2`, for which the outcome with U-937 [13], in the test on KG-1a [14] and in the test on HL-60 [15] was Active.

The values above are taken from ChEMBL document CHEMBL5674867, “The SUV39H1 inhibitor chaetocin induces differentiation and shows synergistic cytotoxicity with other epigenetic drugs in acute myeloid leukemia cells” (Blood Cancer J, 2015).
